# hERG rescue: hERG rescue from dofetilide block, primary screen, cell-based, CHO-hERG, FluxOR thallium flux, dofetilide IC70. dofetilide IC70 present. hit rate 0.51% among 310,000. AID 1511, 2009. activation (rescue from dofetilide block), less the hit threshold, % at 10 µM;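 active = activation above the mean of controls blocked by dofetilide plus 5 SD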;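 note: thallium influx through hERG after potassium depolarization seen as dye fluorescence rise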
# KCNK3 block: human KCNK3 channel inhibitors, primary screen, CHO cells, FluxOR thallium flux, B-score; hit rate 0.84% among 340,000; FluxOR fluorescence; hits give low values; B-score at 10 µM;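 active = B-score under library mean minus 4 SD, starting fluorescence ratio at most library mean plus 5 SD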;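 note: more negative B-score means stronger inhibition of thallium flux through KCNK3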
# KCNQ1 pot: potentiators or activators of KCNQ1 channel, primary screen, cell-based, thallium flux, high-throughput | AID 2648, 2010 | B-score at 10 µM | hit rate 0.35% among 310,000 | CHO-K1 KCNQ1, thallium flux FluxOR fluorescence; hits give high values;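 active = fluorescence ratio B-score, a plate-corrected score, at least three library SD, with initial intensity B-score within 5 SD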
# Target sequence (P51787 whole entry, looked up): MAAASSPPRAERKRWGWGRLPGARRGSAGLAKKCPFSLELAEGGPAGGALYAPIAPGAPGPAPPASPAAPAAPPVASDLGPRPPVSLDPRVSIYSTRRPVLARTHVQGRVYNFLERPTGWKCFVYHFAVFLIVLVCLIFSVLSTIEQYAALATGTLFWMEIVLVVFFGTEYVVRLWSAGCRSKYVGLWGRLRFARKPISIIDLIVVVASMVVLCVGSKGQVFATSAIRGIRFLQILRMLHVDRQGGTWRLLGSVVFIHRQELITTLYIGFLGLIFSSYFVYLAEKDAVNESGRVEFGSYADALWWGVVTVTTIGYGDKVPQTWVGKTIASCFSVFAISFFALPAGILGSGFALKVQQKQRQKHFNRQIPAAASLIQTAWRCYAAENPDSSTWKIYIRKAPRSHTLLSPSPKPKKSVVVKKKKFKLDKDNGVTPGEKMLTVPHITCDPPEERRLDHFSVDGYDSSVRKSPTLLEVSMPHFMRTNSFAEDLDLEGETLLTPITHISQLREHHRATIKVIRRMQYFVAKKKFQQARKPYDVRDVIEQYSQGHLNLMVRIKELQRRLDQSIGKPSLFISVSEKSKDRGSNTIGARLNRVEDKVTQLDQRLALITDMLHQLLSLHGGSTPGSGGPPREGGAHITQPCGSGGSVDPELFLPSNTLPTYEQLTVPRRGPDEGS
#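 assay system = CHO-K1 cells stably expressing KCNQ1 | medium = assay buffer, equal DMSO in all wells | timing = 37 °C overnight plating, 90-min dark dye load, 20-min compound pretreatment | measured by = kinetic FluxOR thallium fluorescence, 10-s 1-Hz baseline, 110-s post-stimulus read | measure = fluorescence change relative to baseline, converted to B score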
# KCNK9 block: KCNK9 potassium channel inhibitors, primary screen, HEK293 cells, thallium flux | Potassium channel subfamily K member 9 (Homo sapiens), Q9NPC2 | FluxOR thallium flux fluorescence; hits give low values | B-score at 10 µM | hit rate 1.2% among 310,000;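 active = ratio B-score over 3 SD below the library mean, with starting fluorescence within 5 SD of its mean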;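 note: negative B-score means less thallium flux so channel inhibition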
# KCNQ1 block: inhibitors of human KCNQ1 channel, primary screen, cell-based, thallium flux, high-throughput; Potassium voltage-gated channel subfamily KQT member 1 (Homo sapiens), P51787; CHO-K1 KCNQ1, FluxOR thallium flux fluorescence; hits give high values; B-score at 10 µM; hit rate 1.3% among 310,000;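 active = compounds whose thallium flux B-score, printed positive for inhibition, exceeds three library SD while starting fluorescence stays within three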;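 note: channel opened by potassium depolarization with thallium stimulus after 20 min compound exposure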
# KCNK9 block conf: KCNK9 potassium channel inhibitors, confirmation, HEK293 cells, thallium flux, duplicate | AID 492992, 2010 | shares compounds with KCNK9 block | inhibition, % at 10 µM | FluxOR thallium flux fluorescence | hit rate 43% among 4,900;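 active = thallium signal inhibited by more than 5 SD of the compound-free buffer control wells, on both duplicate plates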;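 note: 0% = assay buffer control wells without compound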
# Kir2-1 spec: mouse Kir2.1 channel inhibition, confirmation, selectivity assay for KCNK9 modulator project, cell-based, HEK293, thallium flux. shares compounds with KCNK9 block. Kir2.1 cells, FluxOR thallium flux fluorescence. inhibition, % at 10 µM. hit rate 4% among 4,900;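 active = thallium signal drop more than 5 SD beyond the mean of the no-compound control wells, seen in both duplicate plates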;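 note: signal is fluorescence rise after thallium addition divided by baseline fluorescence; plate controls were assay buffer only for no effect and full block by chlorpromazine control for full effect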
# KCNK9 uninduced: thallium flux in non-induced HEK293 cells, confirmation, counter-screen for KCNK9 inhibitor project, cell-based, second counter screen, non-induced KCNK9-HEK293; shares compounds with KCNK9 block; FluxOR thallium flux; inhibition, % at 10 µM; hit rate 40% among 4,900;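 active = thallium signal drop beyond 5 SD of the untreated control mean, on both duplicate plates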;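 note: plate controls were buffer only IC0 wells for no effect and SID17386958 at its maximal inhibitory level for full effect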
# * = called active by the depositor; i = inactive; nt = not tested or not shown. Sampled rows, rich in hits. Any-hit rate of the full collection: about 3.1%.
SMILES,hERG rescue,KCNK3 block,KCNQ1 pot,KCNK9 block,KCNQ1 block,KCNK9 block conf,Kir2-1 spec,KCNK9 uninduced
Cc1cc(C)nc(/N=c2/ssnc2Cl)c1,-9.0,i,i,i,i,i,i,i
COc1ccc(/C=N/n2c(N)nc(-c3ccccc3)c2-c2ccccc2)cc1,-40.1,i,i,i,i,i,i,i
COCCn1cnc2c(c1=O)c1nc3ccccc3nc1n2/N=C/c1cccc(OC)c1,-2.6,i,i,-9.74*,i,i,i,i
CC(=O)NS(=O)(=O)c1ccc(NC(=O)/C=C/c2cn(-c3ccccc3)nc2-c2ccccc2)cc1,-4.5,i,i,i,i,nt,nt,nt
O=C(C[C@H]1C(=O)N(Cc2ccccc2)C[C@@H]1Cc1ccccc1)Nc1ccccc1,-6.6,i,i,i,i,i,i,i
CC(C)(C)NNC(=S)Nc1ccc(S(=O)(=O)N2CCOCC2)cc1,-9.2,i,i,i,i,nt,nt,nt
Cc1cc(C)cc(N2C(=O)C=CC2=O)c1,nt,i,nt,nt,nt,nt,nt,nt
NC(=O)NC1(C(=O)O)CCCC1,nt,i,nt,nt,nt,nt,nt,nt
Cc1ccc(S(=O)(=O)NCC(=O)OCC(=O)N2CC(C)OC(C)C2)cc1 (stereo unspecified),nt,i,nt,nt,nt,nt,nt,nt
Cc1ccccc1N1CCN(C2CCCN(C(=O)c3csc(C(C)C)n3)C2)CC1 (stereo unspecified),-14.7,i,i,i,i,i,i,i
CCN1CCCc2cc(CN(CCN3CCOCC3)C(=S)Nc3cccc(Cl)c3)ccc21,-13.0,i,i,i,i,i,i,i
O=C(c1cc(Cl)ccc1F)N1CCCC(Nc2ccc3c(c2)OCCO3)C1 (stereo unspecified),-14.6,i,i,i,i,i,i,i
CCCOc1ccc(Cc2c(Cl)nc(SC)nc2N(C)C)cc1,-9.6,i,i,i,i,nt,nt,nt
O=C(CSc1cccc[n+]1[O-])NC1CCCCC1,nt,i,nt,nt,nt,nt,nt,nt
CSCCC(NS(=O)(=O)c1ccccc1)C(=O)OC(C)C(=O)Nc1ccc(Cl)cn1 (stereo unspecified),nt,i,nt,nt,nt,nt,nt,nt
CC1(C)CC(N2CCCC2)=CC(=[N+]2CCCCCC2)C1,-16.5,i,i,i,i,nt,nt,nt
Cc1cccc(N2C(=O)C3CCC(c4ccccc4)CC3C2=O)c1 (stereo unspecified),-0.8,i,i,i,i,i,i,i
CCn1cnc2c1c(=O)n(Cc1csc(-c3ccccc3)n1)c(=O)n2Cc1ccccc1,-11.4,i,i,i,i,i,i,i
COC(=O)c1ccc(N/C(=N/S(=O)(=O)c2ccccc2)c2ccccc2)cc1,-13.3,i,i,i,i,nt,nt,nt
Cc1ccc(C)c(N=C2CCCN2Cc2ccccc2)c1C#N,-12.9,i,i,-8.9*,i,i,i,36.0%*
Cc1ccccc1C(=O)Nc1cc(NC(=O)c2ccccc2C)cc(C(=O)O)c1,-5.6,i,i,i,i,nt,nt,nt
COc1ccc(S(=O)(=O)N2CCN(CCOc3ccc(Br)cc3)CC2)cc1OC,nt,i,nt,nt,nt,nt,nt,nt
O=C(CN1CCN(c2ccccc2)CC1)Nc1ccc2c(c1)CCC2,-9.8,i,i,i,i,i,i,i
CCn1cc(Br)c(C(=O)Nc2ccc(Cl)c(Cl)c2)n1,-1.9,i,i,i,i,nt,nt,nt
O=C1CC(c2ccccc2)(c2ccccc2)c2ccccc21,nt,i,nt,nt,nt,nt,nt,nt
SMILES,hERG rescue,KCNK3 block,KCNQ1 pot,KCNK9 block,KCNQ1 block,KCNK9 block conf,Kir2-1 spec,KCNK9 uninduced
CN(c1ccc(OCc2nnc(-c3ccccc3)o2)cc1)S(=O)(=O)c1ccccc1,-7.1,i,i,i,i,nt,nt,nt
CCOC(=O)c1c(C)[nH]c(C)c1C(=O)COC(=O)c1cccnc1OCC,nt,i,nt,nt,nt,nt,nt,nt
Cc1ccc(S(=O)(=O)N(Cc2n[nH]c(=S)n2-c2ccccc2)c2ccccc2)cc1,-15.4,i,i,i,i,nt,nt,nt
Cc1ccc2oc(C(=O)N(C)Cc3ccc(C)o3)c(C)c2c1,-6.9,i,i,i,i,i,i,25.0%*
Cc1cccc(NC(=O)CSc2cc(C)c(C#N)c3nc4ccccc4n23)c1,-10.4,i,i,i,i,i,i,i
C=CCN1C(=O)CSc2ccc(C(=O)NC3CCCCC3)cc21,-2.5,i,i,i,i,nt,nt,nt
CC[C@@]1(C(=O)OC)N[C@H](CN(C)S(=O)(=O)c2ccc(OC)cc2)[C@@H]2C(=O)N(C)C(=O)[C@@H]21,nt,i,nt,nt,nt,nt,nt,nt
CCc1nc(N2CCN(C(=O)c3ccco3)CC2)c2c3c(sc2n1)CCCC3,-15.2,i,i,-10.3*,i,50.0%*,i,i
Cc1ccc(/C=C2\SC(=S)N(c3c(C)n(C)n(-c4ccccc4)c3=O)C2=O)cc1,-7.3,i,i,i,i,i,i,i
CCN(CC)S(=O)(=O)c1cccc(C(=O)Nc2ccc3c(c2)OCO3)c1,-18.1,i,i,i,i,nt,nt,nt
Cc1nnc(NC(=O)CN2CCN(Cc3ccccc3)CC2)s1,-6.6,i,i,i,i,nt,nt,nt
O=C1NC(c2ccccc2)=NC1(NS(=O)(=O)c1ccccc1)C(F)(F)F (stereo unspecified),-2.6,i,i,i,i,nt,nt,nt
COC(=O)C1CCN(c2nc3ccccc3nc2C(C#N)C(=O)NCCc2ccccc2)CC1 (stereo unspecified),-18.4,i,i,i,i,nt,nt,nt
O=C(N/N=C/c1cc(Br)ccc1O)c1ccncc1,-19.6,i,i,i,i,nt,nt,nt

# From PubChem
